Laboratory results taken from ChEMBL document CHEMBL1165969, “Synthesis and cytotoxicity of novel indirubin-5-carboxamides” (Bioorg Med Chem, 2010).
In brackets after ≈: the same amount, converted by molar mass.

Experiments:
[1] = biological target: Aurora kinase C (Homo sapiens) (UniProt Q9UQB9); assay: Inhibition of Aurora C assessed as residual activity at 10 uM after 80 mins by microplate scintillation counting
[2] = biological target: Proto-oncogene tyrosine-protein kinase receptor Ret (Homo sapiens) (UniProt P07949); assay: Inhibition of RET assessed as residual activity at 10 uM after 80 mins by microplate scintillation counting
Procedure, shortened: (§1)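 Kinase profiling was outsourced to a contract laboratory as a panel of 30 protein kinases. Each compound was tested at two concentrations, and residual kinase activity was recorded.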

[3] = biological target: T1, Cyclin-dependent kinase 1/cyclin B1 (Homo sapiens) (UniProt P06493+P14635); assay: Inhibition of CDK1/Cyclin B1 assessed as residual activity at 1 uM after 80 mins by microplate scintillation counting; type: protein-complex assay
[4] = biological target: Aurora kinase A (Homo sapiens) (UniProt O14965); assay: Inhibition of Aurora A assessed as residual activity at 1 uM after 80 mins by microplate scintillation counting
[5] = biological target: Receptor-type tyrosine-protein kinase FLT3 (Homo sapiens) (UniProt P36888); assay: Inhibition of FLT3 assessed as residual activity at 1 uM after 80 mins by microplate scintillation counting
[6] = biological target: Serine/threonine-protein kinase Chk2 (Homo sapiens) (UniProt O96017); assay: Inhibition of CHK2 assessed as residual activity at 10 uM after 80 mins by microplate scintillation counting
[7] = biological target: Ribosomal protein S6 kinase beta-1 (Homo sapiens) (UniProt P23443); assay: Inhibition of p70S6K1 assessed as residual activity at 1 uM after 80 mins by microplate scintillation counting; procedure, shortened: as §1
[8] = biological target: Vascular endothelial growth factor receptor 2 (Homo sapiens) (UniProt P35968); assay: Inhibition of VEGFR2 assessed as residual activity at 10 uM after 80 mins by microplate scintillation counting; procedure, shortened: as §1
[9] = biological target: Aurora kinase B (Homo sapiens) (UniProt Q96GD4); assay: Inhibition of Aurora B assessed as residual activity at 1 uM after 80 mins by microplate scintillation counting
[10] = biological target: T1, Cyclin-dependent kinase 1/cyclin B1 (Homo sapiens); assay: Inhibition of CDK1/Cyclin B1 assessed as residual activity at 10 uM after 80 mins by microplate scintillation counting; type: protein-complex assay
[11] = biological target: Cyclin-dependent kinase 5/CDK5 activator 1 (Homo sapiens) (UniProt Q00535+Q15078); assay: Inhibition of CDK5/p35 assessed as residual activity at 10 uM after 80 mins by microplate scintillation counting; type: protein-complex assay
[12] = biological target: Fibroblast growth factor receptor 1 (Homo sapiens) (UniProt P11362); assay: Inhibition of FGFR1 assessed as residual activity at 1 uM after 80 mins by microplate scintillation counting
[13] = biological target: Focal adhesion kinase 1 (Homo sapiens) (UniProt Q05397); assay: Inhibition of FAK assessed as residual activity at 1 uM after 80 mins by microplate scintillation counting
[14] = biological target: Proto-oncogene tyrosine-protein kinase receptor Ret (Homo sapiens) (UniProt P07949); assay: Inhibition of RET assessed as residual activity at 1 uM after 80 mins by microplate scintillation counting; procedure, shortened: as §1
[15] = biological target: Cyclin-dependent kinase 2/cyclin A (Homo sapiens) (UniProt P24941+P20248+P78396); assay: Inhibition of CDK2/Cyclin A assessed as residual activity at 10 uM after 80 mins by microplate scintillation counting; type: protein-complex assay
[16] = biological target: Receptor tyrosine-protein kinase erbB-2 (Homo sapiens) (UniProt P04626); assay: Inhibition of ERBB2 assessed as residual activity at 1 uM after 80 mins by microplate scintillation counting
[17] = biological target: Aurora kinase B (Homo sapiens) (UniProt Q96GD4); assay: Inhibition of Aurora B assessed as residual activity at 10 uM after 80 mins by microplate scintillation counting
[18] = Solubility in water by spectrophotometry; type: physicochemical
[19] = biological target: Muscle, skeletal receptor tyrosine-protein kinase (Homo sapiens) (UniProt O15146); assay: Inhibition of MUSK assessed as residual activity at 1 uM after 80 mins by microplate scintillation counting
[20] = biological target: Receptor-type tyrosine-protein kinase FLT3 (Homo sapiens) (UniProt P36888); assay: Inhibition of FLT3 assessed as residual activity at 10 uM after 80 mins by microplate scintillation counting
[21] = biological target: Focal adhesion kinase 1 (Homo sapiens) (UniProt Q05397); assay: Inhibition of FAK assessed as residual activity at 10 uM after 80 mins by microplate scintillation counting
[22] = biological target: Cyclin-dependent kinase 4/cyclin D1 (Homo sapiens) (UniProt P11802+P24385); assay: Inhibition of CDK4/Cyclin D1 assessed as residual activity at 1 uM after 80 mins by microplate scintillation counting; type: protein-complex assay
[23] = biological target: Mast/stem cell growth factor receptor Kit (Homo sapiens) (UniProt P10721); assay: Inhibition of KIT assessed as residual activity at 10 uM after 80 mins by microplate scintillation counting
[24] = biological target: Cyclin-dependent kinase 2/cyclin E1 (Homo sapiens) (UniProt P24864+P24941); assay: Inhibition of CDK2/Cyclin E assessed as residual activity at 1 uM after 80 mins by microplate scintillation counting; type: protein-complex assay
[25] = biological target: Tyrosine-protein kinase ABL1 (Homo sapiens) (UniProt P00519); assay: Inhibition of ABL1 assessed as residual activity at 1 uM after 80 mins by microplate scintillation counting
[26] = biological target: Serine/threonine-protein kinase Chk1 (Homo sapiens) (UniProt O14757); assay: Inhibition of CHK1 assessed as residual activity at 1 uM after 80 mins by microplate scintillation counting
[27] = biological target: Tyrosine-protein kinase JAK2 (Homo sapiens) (UniProt O60674); assay: Inhibition of JAK2 assessed as residual activity at 10 uM after 80 mins by microplate scintillation counting
[28] = biological target: Fibroblast growth factor receptor 1 (Homo sapiens) (UniProt P11362); assay: Inhibition of FGFR1 assessed as residual activity at 10 uM after 80 mins by microplate scintillation counting

Aurora kinase B (Homo sapiens), sequence (Q96GD4 whole entry): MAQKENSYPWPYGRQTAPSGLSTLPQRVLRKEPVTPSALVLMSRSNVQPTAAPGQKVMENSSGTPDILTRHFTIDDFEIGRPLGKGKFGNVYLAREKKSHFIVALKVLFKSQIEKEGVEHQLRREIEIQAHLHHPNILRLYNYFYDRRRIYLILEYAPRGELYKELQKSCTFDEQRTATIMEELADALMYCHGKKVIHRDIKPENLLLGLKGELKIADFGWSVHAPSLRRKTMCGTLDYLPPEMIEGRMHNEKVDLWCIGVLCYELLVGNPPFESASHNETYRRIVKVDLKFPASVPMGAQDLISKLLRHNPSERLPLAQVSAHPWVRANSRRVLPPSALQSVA
T1 sequence (P06493 whole entry, looked up): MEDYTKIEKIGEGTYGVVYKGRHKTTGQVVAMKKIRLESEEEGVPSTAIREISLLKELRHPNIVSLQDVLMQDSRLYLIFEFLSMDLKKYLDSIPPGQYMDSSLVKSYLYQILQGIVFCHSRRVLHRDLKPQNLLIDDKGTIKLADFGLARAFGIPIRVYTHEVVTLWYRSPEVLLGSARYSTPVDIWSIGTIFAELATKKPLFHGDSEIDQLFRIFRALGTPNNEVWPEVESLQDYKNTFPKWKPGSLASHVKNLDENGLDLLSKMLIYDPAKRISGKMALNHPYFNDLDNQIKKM
T1 sequence (P14635 whole entry, looked up): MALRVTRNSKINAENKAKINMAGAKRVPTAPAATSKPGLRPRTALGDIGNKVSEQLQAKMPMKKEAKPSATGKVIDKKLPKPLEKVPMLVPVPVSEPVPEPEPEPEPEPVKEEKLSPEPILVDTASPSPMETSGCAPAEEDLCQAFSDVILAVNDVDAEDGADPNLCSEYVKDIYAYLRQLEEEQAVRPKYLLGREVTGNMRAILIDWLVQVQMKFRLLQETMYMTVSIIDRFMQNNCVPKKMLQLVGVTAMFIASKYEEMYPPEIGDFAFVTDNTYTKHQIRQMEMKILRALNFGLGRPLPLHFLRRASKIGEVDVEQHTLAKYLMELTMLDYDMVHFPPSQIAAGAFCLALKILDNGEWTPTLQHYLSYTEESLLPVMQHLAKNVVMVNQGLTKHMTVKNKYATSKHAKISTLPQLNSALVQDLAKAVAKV
Proto-oncogene tyrosine-protein kinase receptor Ret (Homo sapiens), sequence (P07949 whole entry): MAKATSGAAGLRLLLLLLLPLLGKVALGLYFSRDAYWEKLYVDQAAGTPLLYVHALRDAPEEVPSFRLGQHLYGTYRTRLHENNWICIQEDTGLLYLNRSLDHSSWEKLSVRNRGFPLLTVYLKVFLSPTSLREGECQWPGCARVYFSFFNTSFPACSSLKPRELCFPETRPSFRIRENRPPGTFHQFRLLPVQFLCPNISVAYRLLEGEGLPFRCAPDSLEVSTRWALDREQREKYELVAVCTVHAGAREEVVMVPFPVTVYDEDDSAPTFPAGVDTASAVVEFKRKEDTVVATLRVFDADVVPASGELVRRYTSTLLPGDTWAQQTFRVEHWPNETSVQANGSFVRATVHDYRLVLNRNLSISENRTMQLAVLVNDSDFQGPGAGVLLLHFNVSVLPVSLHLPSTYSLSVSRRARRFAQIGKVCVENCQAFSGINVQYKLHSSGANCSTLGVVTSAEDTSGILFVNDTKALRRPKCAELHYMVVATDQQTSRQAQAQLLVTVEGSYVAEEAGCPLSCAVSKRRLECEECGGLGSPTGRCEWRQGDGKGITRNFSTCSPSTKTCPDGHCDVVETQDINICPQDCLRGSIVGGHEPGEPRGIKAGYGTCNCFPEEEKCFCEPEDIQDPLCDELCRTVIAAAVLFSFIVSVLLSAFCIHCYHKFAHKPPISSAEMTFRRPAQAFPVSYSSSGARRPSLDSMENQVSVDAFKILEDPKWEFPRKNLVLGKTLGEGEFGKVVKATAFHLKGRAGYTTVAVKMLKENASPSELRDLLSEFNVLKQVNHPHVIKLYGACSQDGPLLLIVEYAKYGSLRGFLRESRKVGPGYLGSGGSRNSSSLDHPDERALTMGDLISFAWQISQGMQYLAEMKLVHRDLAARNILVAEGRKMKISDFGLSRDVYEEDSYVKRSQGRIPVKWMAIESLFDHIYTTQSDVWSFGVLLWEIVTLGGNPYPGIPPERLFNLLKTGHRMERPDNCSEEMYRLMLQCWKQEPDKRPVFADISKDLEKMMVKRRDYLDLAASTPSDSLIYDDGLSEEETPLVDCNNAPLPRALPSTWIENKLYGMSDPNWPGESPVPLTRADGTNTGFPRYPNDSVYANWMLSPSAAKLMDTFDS
Receptor-type tyrosine-protein kinase FLT3 (Homo sapiens), sequence (P36888 whole entry): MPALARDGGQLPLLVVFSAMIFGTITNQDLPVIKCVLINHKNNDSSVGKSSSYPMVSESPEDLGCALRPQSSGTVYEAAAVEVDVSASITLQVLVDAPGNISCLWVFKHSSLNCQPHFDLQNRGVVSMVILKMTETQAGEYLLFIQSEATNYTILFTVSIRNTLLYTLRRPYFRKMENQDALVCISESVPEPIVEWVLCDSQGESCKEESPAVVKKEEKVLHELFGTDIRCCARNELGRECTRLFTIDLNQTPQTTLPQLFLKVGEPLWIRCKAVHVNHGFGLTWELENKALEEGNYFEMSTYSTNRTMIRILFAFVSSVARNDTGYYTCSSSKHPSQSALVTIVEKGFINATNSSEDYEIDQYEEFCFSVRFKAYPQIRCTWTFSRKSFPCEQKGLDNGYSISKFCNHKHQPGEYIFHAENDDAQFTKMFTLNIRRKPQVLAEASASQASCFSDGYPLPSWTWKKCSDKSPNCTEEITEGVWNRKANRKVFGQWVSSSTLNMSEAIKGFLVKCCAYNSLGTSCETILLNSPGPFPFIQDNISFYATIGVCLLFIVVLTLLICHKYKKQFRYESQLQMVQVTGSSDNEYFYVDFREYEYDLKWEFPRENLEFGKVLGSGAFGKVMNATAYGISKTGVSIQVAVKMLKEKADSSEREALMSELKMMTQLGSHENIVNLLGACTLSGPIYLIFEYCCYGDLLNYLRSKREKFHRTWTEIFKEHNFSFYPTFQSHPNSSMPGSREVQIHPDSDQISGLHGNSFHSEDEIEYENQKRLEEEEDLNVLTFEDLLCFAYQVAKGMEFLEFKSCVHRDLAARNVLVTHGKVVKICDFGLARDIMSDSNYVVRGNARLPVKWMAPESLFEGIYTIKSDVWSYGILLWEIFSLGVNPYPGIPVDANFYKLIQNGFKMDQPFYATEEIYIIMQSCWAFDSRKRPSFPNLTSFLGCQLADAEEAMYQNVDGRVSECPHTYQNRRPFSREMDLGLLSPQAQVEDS
Focal adhesion kinase 1 (Homo sapiens), sequence (Q05397 2-1052 limits assumed): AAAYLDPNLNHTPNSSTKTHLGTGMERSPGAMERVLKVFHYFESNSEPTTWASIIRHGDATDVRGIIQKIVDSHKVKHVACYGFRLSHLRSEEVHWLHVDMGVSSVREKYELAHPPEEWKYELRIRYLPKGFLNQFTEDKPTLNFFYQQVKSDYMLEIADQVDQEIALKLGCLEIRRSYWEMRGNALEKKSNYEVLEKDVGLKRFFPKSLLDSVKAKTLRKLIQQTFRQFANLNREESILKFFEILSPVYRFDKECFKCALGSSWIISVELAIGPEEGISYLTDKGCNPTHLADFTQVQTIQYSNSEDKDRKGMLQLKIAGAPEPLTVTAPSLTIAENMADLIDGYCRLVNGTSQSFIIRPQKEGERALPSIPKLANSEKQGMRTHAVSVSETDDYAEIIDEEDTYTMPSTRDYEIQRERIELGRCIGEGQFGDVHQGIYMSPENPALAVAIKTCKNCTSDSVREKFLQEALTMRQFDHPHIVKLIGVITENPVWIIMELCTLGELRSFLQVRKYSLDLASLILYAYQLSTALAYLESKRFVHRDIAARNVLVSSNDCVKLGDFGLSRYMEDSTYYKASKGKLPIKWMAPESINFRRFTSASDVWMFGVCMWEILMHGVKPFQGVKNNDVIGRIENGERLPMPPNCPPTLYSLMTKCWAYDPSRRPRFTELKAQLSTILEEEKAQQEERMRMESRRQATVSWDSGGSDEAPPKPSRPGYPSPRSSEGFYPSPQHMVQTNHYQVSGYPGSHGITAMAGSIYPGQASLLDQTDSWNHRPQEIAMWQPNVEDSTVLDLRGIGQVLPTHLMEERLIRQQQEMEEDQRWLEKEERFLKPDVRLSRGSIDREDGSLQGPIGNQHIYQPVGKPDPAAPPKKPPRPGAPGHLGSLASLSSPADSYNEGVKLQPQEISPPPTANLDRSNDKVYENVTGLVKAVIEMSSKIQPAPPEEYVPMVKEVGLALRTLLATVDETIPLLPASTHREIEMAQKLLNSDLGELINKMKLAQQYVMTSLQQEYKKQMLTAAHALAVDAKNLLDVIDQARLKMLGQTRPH
Fibroblast growth factor receptor 1 (Homo sapiens), sequence (P11362 22-822 limits assumed): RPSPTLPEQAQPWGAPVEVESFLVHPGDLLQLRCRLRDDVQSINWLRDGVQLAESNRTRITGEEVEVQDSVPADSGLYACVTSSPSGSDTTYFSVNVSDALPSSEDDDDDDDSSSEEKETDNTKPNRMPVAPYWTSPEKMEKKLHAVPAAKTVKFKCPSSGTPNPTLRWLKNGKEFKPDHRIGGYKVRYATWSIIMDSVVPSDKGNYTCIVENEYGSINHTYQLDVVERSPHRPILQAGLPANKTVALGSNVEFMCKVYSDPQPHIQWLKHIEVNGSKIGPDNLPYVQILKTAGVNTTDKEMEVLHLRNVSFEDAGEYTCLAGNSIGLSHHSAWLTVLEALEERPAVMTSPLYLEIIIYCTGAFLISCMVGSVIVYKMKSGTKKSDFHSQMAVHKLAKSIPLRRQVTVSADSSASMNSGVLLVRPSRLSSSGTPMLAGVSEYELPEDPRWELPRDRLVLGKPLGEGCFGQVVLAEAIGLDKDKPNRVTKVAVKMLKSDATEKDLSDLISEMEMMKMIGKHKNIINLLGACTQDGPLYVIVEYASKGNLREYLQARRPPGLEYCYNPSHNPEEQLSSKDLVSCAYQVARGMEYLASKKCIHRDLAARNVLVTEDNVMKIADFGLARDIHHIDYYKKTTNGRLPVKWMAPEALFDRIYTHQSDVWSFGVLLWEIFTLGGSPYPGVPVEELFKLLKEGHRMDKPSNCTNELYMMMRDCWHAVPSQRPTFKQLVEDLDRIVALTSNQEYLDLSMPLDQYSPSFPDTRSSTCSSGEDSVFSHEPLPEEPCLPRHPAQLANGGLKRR

Q: For `CN1CCN(c2ccc(NC(=O)c3ccc4c(c3)/C(=C3/Nc5ccccc5C3=O)C(=O)N4)cc2)CC1`, which Activity [1] is on record?
A: Its Activity is 92%.

Q: What about the Activity [2] of the same compound?
A: Its Activity is 58%.

Q: What about the Activity [3] of the same compound?
A: The Activity was 79%.

Q: And the Activity [4]?
A: The Activity was 86%.

Q: And the Activity [5]?
A: The Activity was 67%.

Q: And the Activity [6]?
A: Its Activity is 69%.

Q: What about the Activity [7] of the same compound?
A: Its Activity is 94%.

Q: What about the Activity [8] of the same compound?
A: The Activity was 65%.

Q: And the Activity [9]?
A: The Activity was 98%.

Q: What about the Activity [10] of the same compound?
A: The Activity was 23%.

Q: And the Activity [11]?
A: Its Activity is 16%.

Q: And the Activity [12]?
A: The Activity was 88%.

Q: And the Activity [13]?
A: Its Activity is 103%.

Q: And the Activity [14]?
A: The Activity was 78%.

Q: And the Activity [15]?
A: The Activity was 20%.

Q: What about the Activity [16] of the same compound?
A: Its Activity is 99%.

Q: What about the Activity [17] of the same compound?
A: The Activity was 73%.

Q: And the solubility [18]?
A: Its solubility is 520 µg/mL (≈ 1080 µM).

Q: And the Activity [19]?
A: The Activity was 81%.

Q: And the Activity [20]?
A: The Activity was 11%.

Q: What about the Activity [21] of the same compound?
A: The Activity was 92%.

Q: What about the Activity [22] of the same compound?
A: Its Activity is 64%.

Q: What about the Activity [23] of the same compound?
A: Its Activity is 129%.

Q: What about the Activity [24] of the same compound?
A: The Activity was 63%.

Q: What about the Activity [25] of the same compound?
A: Its Activity is 88%.

Q: And the Activity [26]?
A: Its Activity is 106%.

Q: And the Activity [27]?
A: Its Activity is 48%.

Q: And the Activity [28]?
A: The Activity was 83%.
